Experimental data from ChEMBL document CHEMBL3286131, “Design, synthesis and systematic evaluation of cytotoxic 3-heteroarylisoquinolinamines as topoisomerases inhibitors” (Eur J Med Chem, 2014).
“And” between values parts separate entries of the source, which are not always exact repeats. Identical values can stand only once.

Legend:
[1] = Cytotoxicity against human MCF10A cells after 2 days; assay type: cell-based, MCF-10A
In short: (§1)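 Cells seeded at 2-4 × 10^4 per well in medium with 10% FBS and incubated overnight at 37 °C, 5% CO2. Graded compound concentrations added on day 2. CCK-8 reagent added on day 4 for a further 4 h, absorbance read at 450 nm. IC50 from a four-parameter logistic fit; mean ± S.D. of three experiments run in triplicate.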

T47D = experiment: Cytotoxicity against human T47D cells after 2 days; assay type: functional, cell-based; in short: as §1
DU-145 = experiment: Cytotoxicity against human DU145 cells after 2 days; assay type: functional, cell-based; in short: as §1
[2] = Cytotoxicity against human HCT15 cells after 2 days; assay type: functional, cell-based, HCT-15; in short: as §1
HeLa [3] = experiment: Cell cycle arrest in human HeLa cells assessed as accumulation at G0/G1 phase phase at 5 uM after 24 hrs using ethidium bromide staining by flow cytometry analysis relative to control; assay type: functional; conditions: in the assay text read “propidium iodide staining” for “ethidium bromide staining”
In short: (§2)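 HeLa cells exposed to graded compound concentrations for 24 h, harvested by centrifugation, PBS-washed twice, fixed overnight on ice in 70% ethanol. Stained with 10 μg/mL propidium iodide plus 0.5 mg/mL RNase and 0.1% Triton X-100 in PBS, 30 min at 37 °C in the dark. Flow cytometry gates: sub-G0/G1, G0/G1, S, G2/M.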

HeLa [4] = experiment: Cell cycle arrest in human HeLa cells assessed as accumulation at S phase phase at 5 uM after 24 hrs using ethidium bromide staining by flow cytometry analysis relative to control; assay type: functional; conditions: in the assay text read “propidium iodide staining” for “ethidium bromide staining”; in short: as §2
HeLa [5] = experiment: Cell cycle arrest in human HeLa cells assessed as accumulation at G2/M phase phase at 5 uM after 24 hrs using ethidium bromide staining by flow cytometry analysis relative to control; assay type: functional; conditions: in the assay text read “propidium iodide staining” for “ethidium bromide staining”; in short: as §2
HeLa [6] = experiment: Cell cycle arrest in human HeLa cells assessed as accumulation at sub-G0/G1 phase at 10 uM after 24 hrs using ethidium bromide staining by flow cytometry analysis relative to control; assay type: functional; conditions: in the assay text read “propidium iodide staining” for “ethidium bromide staining”; in short: as §2
HeLa [7] = experiment: Cell cycle arrest in human HeLa cells assessed as accumulation at G0/G1 phase phase at 10 uM after 24 hrs using ethidium bromide staining by flow cytometry analysis relative to control; assay type: functional; conditions: in the assay text read “propidium iodide staining” for “ethidium bromide staining”; in short: as §2
HeLa [8] = experiment: Cell cycle arrest in human HeLa cells assessed as accumulation at S phase phase at 10 uM after 24 hrs using ethidium bromide staining by flow cytometry analysis relative to control; assay type: functional; conditions: in the assay text read “propidium iodide staining” for “ethidium bromide staining”; in short: as §2
HeLa [9] = experiment: Cell cycle arrest in human HeLa cells assessed as accumulation at G2/M phase phase at 10 uM after 24 hrs using ethidium bromide staining by flow cytometry analysis relative to control; assay type: functional; conditions: in the assay text read “propidium iodide staining” for “ethidium bromide staining”; in short: as §2
HeLa [10] = experiment: Cell cycle arrest in human HeLa cells assessed as accumulation at sub-G0/G1 phase at 25 uM after 24 hrs using […] by flow cytometry analysis relative to control; assay type: functional; in short: as §2
HeLa [11] = experiment: Cell cycle arrest in human HeLa cells assessed as accumulation at G0/G1 phase phase at 25 uM after 24 hrs using […] by flow cytometry analysis relative to control; assay type: functional; in short: as §2
HeLa [12] = experiment: Cell cycle arrest in human HeLa cells assessed as accumulation at S phase phase at 25 uM after 24 hrs using […] by flow cytometry analysis relative to control; assay type: functional; in short: as §2
HeLa [13] = experiment: Cell cycle arrest in human HeLa cells assessed as accumulation at G2/M phase phase at 25 uM after 24 hrs using […] by flow cytometry analysis relative to control; assay type: functional; in short: as §2
HeLa [14] = experiment: Cell cycle arrest in human HeLa cells assessed as accumulation at sub-G0/G1 phase at 50 uM after 24 hrs using […] by flow cytometry analysis relative to control; assay type: functional; in short: as §2
HeLa [15] = experiment: Cell cycle arrest in human HeLa cells assessed as accumulation at G0/G1 phase phase at 50 uM after 24 hrs using […] by flow cytometry analysis relative to control; assay type: functional; in short: as §2
HeLa [16] = experiment: Cell cycle arrest in human HeLa cells assessed as accumulation at S phase phase at 50 uM after 24 hrs using […] by flow cytometry analysis relative to control; assay type: functional; in short: as §2
HeLa [17] = experiment: Cell cycle arrest in human HeLa cells assessed as accumulation at G2/M phase phase at 50 uM after 24 hrs using […] by flow cytometry analysis relative to control; assay type: functional; in short: as §2
[18] = target: DNA topoisomerase 2-alpha (Homo sapiens) (UniProt P11388); experiment: Inhibition of human DNA topoisomerase-2a-mediated relaxation of supercoiled DNA pBR322 at 100 uM after 4 hrs using ethidium bromide staining by agarose gel electrophoresis analysis
Chain of DNA topoisomerase 2-alpha (Homo sapiens) (P11388 whole entry): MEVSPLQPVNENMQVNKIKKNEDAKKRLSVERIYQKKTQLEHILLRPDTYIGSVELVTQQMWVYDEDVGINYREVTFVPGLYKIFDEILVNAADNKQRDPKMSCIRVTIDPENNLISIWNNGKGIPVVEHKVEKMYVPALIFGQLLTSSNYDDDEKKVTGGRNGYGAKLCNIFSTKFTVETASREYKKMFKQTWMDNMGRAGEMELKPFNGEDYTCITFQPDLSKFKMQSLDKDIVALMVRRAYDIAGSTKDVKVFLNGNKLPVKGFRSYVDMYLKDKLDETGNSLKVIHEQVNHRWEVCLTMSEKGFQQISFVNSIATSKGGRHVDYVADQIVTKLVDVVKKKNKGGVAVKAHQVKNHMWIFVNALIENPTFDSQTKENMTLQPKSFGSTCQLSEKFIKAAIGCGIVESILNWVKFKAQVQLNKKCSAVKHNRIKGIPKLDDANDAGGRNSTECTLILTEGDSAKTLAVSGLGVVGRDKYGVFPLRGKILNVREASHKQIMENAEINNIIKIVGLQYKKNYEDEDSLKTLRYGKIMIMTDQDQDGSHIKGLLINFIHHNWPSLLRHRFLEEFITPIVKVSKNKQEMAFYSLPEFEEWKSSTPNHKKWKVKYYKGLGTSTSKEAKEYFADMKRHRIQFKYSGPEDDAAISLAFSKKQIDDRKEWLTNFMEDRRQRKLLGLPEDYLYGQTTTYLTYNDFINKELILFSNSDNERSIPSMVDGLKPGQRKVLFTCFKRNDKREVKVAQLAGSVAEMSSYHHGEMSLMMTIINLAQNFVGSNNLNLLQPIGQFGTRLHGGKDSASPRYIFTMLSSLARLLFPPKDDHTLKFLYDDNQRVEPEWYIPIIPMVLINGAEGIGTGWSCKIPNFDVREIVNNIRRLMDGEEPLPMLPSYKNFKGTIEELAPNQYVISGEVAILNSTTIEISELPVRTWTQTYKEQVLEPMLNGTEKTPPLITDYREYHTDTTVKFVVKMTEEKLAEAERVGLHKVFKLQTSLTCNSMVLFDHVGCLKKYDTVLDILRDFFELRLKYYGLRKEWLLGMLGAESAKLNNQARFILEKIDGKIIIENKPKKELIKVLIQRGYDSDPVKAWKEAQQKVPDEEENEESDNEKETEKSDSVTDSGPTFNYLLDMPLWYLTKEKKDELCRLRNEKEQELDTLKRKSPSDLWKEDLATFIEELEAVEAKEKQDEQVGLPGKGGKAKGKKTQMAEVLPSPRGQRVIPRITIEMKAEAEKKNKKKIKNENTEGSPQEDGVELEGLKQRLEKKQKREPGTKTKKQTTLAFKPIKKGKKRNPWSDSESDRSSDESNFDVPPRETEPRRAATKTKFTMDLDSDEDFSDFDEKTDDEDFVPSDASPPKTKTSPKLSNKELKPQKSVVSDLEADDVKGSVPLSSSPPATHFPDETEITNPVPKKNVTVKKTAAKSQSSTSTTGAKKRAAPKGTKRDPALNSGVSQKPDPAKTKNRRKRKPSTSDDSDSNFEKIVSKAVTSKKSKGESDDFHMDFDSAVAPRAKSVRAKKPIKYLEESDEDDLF
In short: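 Supercoiled pBR322 (200 ng) incubated with human topo IIα (1 unit) ± compound for 30 min at 30 °C. Buffer: 10 mM Tris-HCl pH 7.9, 50 mM NaCl, 50 mM KCl, 5 mM MgCl2, 1 mM EDTA, 1 mM ATP, BSA. Stopped with EDTA. 1% agarose gel run at 25 V for 4 h in TAE, ethidium bromide stain, supercoiled DNA quantified by UV imaging.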

[19] = target: T1, DNA topoisomerase 1 (Homo sapiens) (UniProt P11387); experiment: Inhibition of recombinant human DNA topoisomerase-1-mediated relaxation of supercoiled DNA pBR322 at 100 uM after 7 hrs using ethidium bromide staining by agarose gel electrophoresis analysis
T1 sequence (whole entry): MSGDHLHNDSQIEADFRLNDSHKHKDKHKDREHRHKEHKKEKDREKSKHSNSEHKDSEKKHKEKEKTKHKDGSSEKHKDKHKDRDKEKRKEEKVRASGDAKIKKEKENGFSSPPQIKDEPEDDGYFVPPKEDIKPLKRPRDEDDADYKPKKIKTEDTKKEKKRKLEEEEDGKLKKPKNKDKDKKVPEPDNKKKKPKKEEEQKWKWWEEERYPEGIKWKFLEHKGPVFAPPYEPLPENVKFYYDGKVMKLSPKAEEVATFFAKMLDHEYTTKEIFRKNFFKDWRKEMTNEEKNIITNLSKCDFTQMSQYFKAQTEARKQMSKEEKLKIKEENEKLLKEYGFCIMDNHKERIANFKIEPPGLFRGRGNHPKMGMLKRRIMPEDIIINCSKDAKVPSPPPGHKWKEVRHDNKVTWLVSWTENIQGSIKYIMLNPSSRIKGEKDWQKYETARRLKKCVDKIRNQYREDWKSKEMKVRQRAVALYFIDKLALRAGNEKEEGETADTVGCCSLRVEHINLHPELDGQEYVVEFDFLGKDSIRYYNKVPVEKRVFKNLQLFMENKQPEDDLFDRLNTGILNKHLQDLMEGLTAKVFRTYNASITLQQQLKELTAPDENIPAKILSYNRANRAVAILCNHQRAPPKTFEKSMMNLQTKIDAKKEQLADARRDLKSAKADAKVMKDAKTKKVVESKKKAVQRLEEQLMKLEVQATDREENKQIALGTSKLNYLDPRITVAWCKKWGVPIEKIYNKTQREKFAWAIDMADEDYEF
In short: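 pBR322 (100 ng) incubated with recombinant human topo I (0.4 units) ± compound for 30 min at 37 °C. Buffer: 10 mM Tris-HCl pH 7.9, 150 mM NaCl, 0.1% BSA, 1 mM spermidine, 5% glycerol. Quenched with sarcosyl stop solution. 1% agarose gel run at 15 V for 7 h in TAE, ethidium bromide stain, supercoiled DNA quantified under UV.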

| Compound | IC50 ([1]; Homo sapiens, MCF-10A, 48 h) [µM] | IC50 (T47D; Homo sapiens, T47D, 48 h) [µM] | IC50 (DU-145; du-145) [µM] | IC50 ([2]; hct-15) [µM] | IC50 (T47D; t47d) [µM] | IC50 (DU-145; Homo sapiens, DU-145, 48 h) [µM] | also measured |
| --- | --- | --- | --- | --- | --- | --- | --- |
| CCN1CCN(c2nc(-c3cccs3)cc3ccc(C)cc23)CC1 | 42.9 | 2.84 | 31.1 | 7.71 |  |  |  |
| c1csc(-c2cc3ccccc3c(N3CCCCC3)n2)c1 [listing 1 of 2 here] | > 50 |  |  | 3.61 | 3.22 | > 50 |  |
| c1csc(-c2cc3ccccc3c(N3CCCCC3)n2)c1 [listing 2 of 2 here] |  |  |  | 1.04 | 7.26 |  |  |
| Cc1ccc2c(N3CCCCC3)nc(-c3cccs3)cc2c1 |  |  |  | 1.88 | 8.03 |  |  |
| Cc1ccc2c(N3CCNCC3)nc(-c3cccs3)cc2c1 | 7.25 |  |  | 1.31 | 8.74 | 8.31 | Activity (HeLa [3]): 62.69%; Activity (HeLa [4]): 11.25%; Activity (HeLa [5]): 11.58%; Activity (HeLa [6]): 92.31%; Activity (HeLa [7]): 3.24%; Activity (HeLa [8]): 0.64%; Activity (HeLa [9]): 0.23%; Activity (HeLa [10]): 96%; Activity (HeLa [11]): 1.89%; Activity (HeLa [12]): 0.5%; Activity (HeLa [13]): 0.22%; Activity (HeLa [14]): 97.06%; Activity (HeLa [15]): 1.4%; Activity (HeLa [16]): 0.35%; Activity (HeLa [17]): 0.04% |
| Cc1ccc2cc(-c3cccs3)nc(N3CCN(C)CC3)c2c1 | 11.6 |  |  | 1.64 | 1.96 | 16.2 |  |
| c1csc(-c2cc3ccccc3c(N3CCOCC3)n2)c1 [listing 1 of 2 here] |  | 14.8 |  |  |  | 47 | IC50 ([2]; Homo sapiens, HCT-15, 48 h): 14.7 µM |
| CN1CCN(c2nc(-c3cccs3)cc3ccccc23)CC1 [listing 1 of 2 here] |  | 15.4 |  | 2.44 |  | 40.2 | IC50 ([1]; mcf-10a): 18.1 µM |
| c1csc(-c2cc3ccccc3c(N3CCOCC3)n2)c1 [listing 2 of 2 here] | > 50 |  | > 50 | 21.3 | 24.4 |  |  |
| Cc1ccc2c(N3CCN(C)CC3)nc(-c3cccs3)cc2c1 [listing 1 of 2 here] |  |  | 40 |  | 18.4 |  | IC50 ([1]; mcf-10a): 14.9 µM; IC50 ([2]; Homo sapiens, HCT-15, 48 h): 3.19 µM |
| Cc1ccc2c(N3CCN(C)CC3)nc(-c3cccs3)cc2c1 [listing 2 of 2 here] | 13.3 | 9.35 |  | 4.37 |  | 33 |  |
| CCN1CCN(c2nc(-c3cccs3)cc3ccccc23)CC1 |  |  |  |  |  |  | inhibition [18]: 3.2% and 9.1%; inhibition [19]: 2.6% and 15% |
| CN1CCN(c2nc(-c3cccs3)cc3ccccc23)CC1 [listing 2 of 2 here] |  |  | 44.5 | 7.9 | 16.1 |  | IC50 ([1]; mcf-10a): 38.8 µM |
| Cl.Nc1nc(-c2cccs2)cc2ccccc12 |  |  |  | 24.4 | 17.5 |  | Activity (HeLa [3]): 63.67%; Activity (HeLa [4]): 7.76%; Activity (HeLa [5]): 16.08%; Activity (HeLa [6]): 6.6%; Activity (HeLa [7]): 64.43%; Activity (HeLa [8]): 9.55%; Activity (HeLa [9]): 13.67%; Activity (HeLa [10]): 5.22%; Activity (HeLa [11]): 56.01%; Activity (HeLa [12]): 13.82%; Activity (HeLa [13]): 11.42%; Activity (HeLa [14]): 6.54%; Activity (HeLa [15]): 52.6%; Activity (HeLa [16]): 10.09%; Activity (HeLa [17]): 22.37% |
| COc1cccc2c1C(=O)c1c(O)c3c(c(O)c1C2=O)C[C@@](O)(C(=O)CO)C[C@@H]3O[C@H]1C[C@H](N)[C@H](O)[C@H](C)O1 [DOXORUBICIN] | 0.93 | 0.84 |  |  |  | 4.88 |  |
| CCN1CCN(c2nc(-c3cccs3)cc3cc(C)ccc23)CC1 | 28.9 |  | 22.1 | 4.4 | 17.7 |  |  |
